≈ marks a conversion by molar mass, not a printed value.
Legend:
[1] = tested on: HL-60; assay: Cytotoxicity against human HL60 cells after 3 days by MTT assay; type: functional, cell-based; details: HL-60, 72 h
How it was run: (§1)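 Cells were kept in MEM with 10% fetal calf serum and kanamycin; the P-388/VCR line also received 0.5 μg/mL vincristine. Cells were seeded at 20 000 cells/mL and tested at eight concentrations, starting from 25 μg/mL in the well. After 3 days of culture, living cells were counted by MTT staining. Each experiment was run three times.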

[2] = tested on: P388; assay: Cytotoxicity against mouse P388 cells after 3 days by MTT assay; type: functional, cell-based; details: P388, 72 h; how it was run: as §1
[3] = tested on: P388; assay: Cytotoxicity against adriamycin-resistant mouse P388 cells after 3 days by MTT assay; type: functional, cell-based; details: P388, 72 h; how it was run: as §1
[4] = tested on: P388; assay: Cytotoxicity against vincristine-resistant mouse P388 cells after 3 days by MTT assay; type: functional, cell-based; details: P388, 72 h; how it was run: as §1
[5] = tested on: Leishmania donovani; assay: Antileishmanial activity against Leishmania donovani promastigotes after 6 to 7 hrs; type: functional, organism-based
How it was run: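 Promastigotes were maintained in 199 medium with 10% fetal calf serum and kanamycin. They were plated at 10 000 cells/mL and exposed to four sample concentrations, starting from 25 μg/mL in the well.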

Row | Structure (SMILES) | IC50 [1] [µg/mL] | IC50 [2] [µg/mL] | IC50 [3] [µg/mL] | IC50 [4] [µg/mL] | IC50 [5] [µg/mL]
1 | CN[C@H]1[C@@H](OC)C[C@H](O[C@H]2CC[C@@]3(C)[C@@H](CC[C@@H]4[C@@H]3CC[C@]3(C)[C@H](C(C)=O)CC[C@]43O)C2)O[C@@H]1C | 0.01 (≈ 0.0203 µM) | 17 (≈ 34.6 µM) | 10.4 (≈ 21.2 µM) | 10.1 (≈ 20.5 µM) | 6.25 (≈ 12.7 µM)
2 | CO[C@H]1C[C@H](O[C@H]2CC[C@@]3(C)[C@@H](CC[C@@H]4[C@@H]3CC[C@]3(C)[C@@H](C(C)=O)CC[C@]43O)C2)O[C@H](C)[C@H]1N | 2.6 (≈ 5.44 µM) | 4 (≈ 8.37 µM) | 11.5 (≈ 24.1 µM) | 3.5 (≈ 7.33 µM) | 1.56 (≈ 3.27 µM)
3 | CC(=O)[C@H]1C[C@H](O)[C@H]2[C@@H]3CC=C4C[C@H](N)CC[C@]4(C)[C@H]3CC[C@@]21C | 1.2 (≈ 3.62 µM) | 4.1 (≈ 12.4 µM) | 3.6 (≈ 10.9 µM) | 1.4 (≈ 4.22 µM) | > 1.56
4 | CC(=O)[C@H]1CC[C@]2(O)[C@@H]3CC[C@H]4C[C@H](N)CC[C@]4(C)[C@H]3CC[C@]12C | 10.1 (≈ 30.3 µM) | 3.6 (≈ 10.8 µM) | 8.6 (≈ 25.8 µM) | 3.4 (≈ 10.2 µM) | 6.25 (≈ 18.7 µM)
5 | CO[C@H]1C[C@H](O[C@H]2CC[C@@]3(C)[C@@H](CC[C@@H]4[C@@H]3CC[C@]3(C)[C@H](C(C)=O)CC[C@]43O)C2)O[C@H](C)[C@H]1N | 0.21 (≈ 0.44 µM) | 10.5 (≈ 22 µM) | 13.5 (≈ 28.3 µM) | 10.2 (≈ 21.4 µM) | 6.25 (≈ 13.1 µM)
6 | CN[C@H]1[C@@H](OC)C[C@H](O[C@H]2CC[C@@]3(C)[C@@H](CC[C@@H]4[C@@H]3CC[C@]3(C)[C@@H](C(C)=O)CC[C@]43O)C2)O[C@@H]1C [HOLACURTINE] | 0.86 (≈ 1.75 µM) | 4.2 (≈ 8.54 µM) | 3.4 (≈ 6.91 µM) | 2.8 (≈ 5.69 µM) | 1.56 (≈ 3.17 µM)
7 | CO[C@H]1C[C@H](O[C@H]2CC[C@@]3(C)C(=CC[C@@H]4[C@@H]3CC[C@]3(C)[C@@H](C(C)=O)C[C@H](O)[C@]43O)C2)O[C@H](C)[C@H]1N [HOLACURTINOL] | 2.6 (≈ 5.29 µM) | 16 (≈ 32.5 µM) | 10.4 (≈ 21.2 µM) | 10 (≈ 20.3 µM) | 6.25 (≈ 12.7 µM)
8 | CC(=O)[C@H]1CC[C@H]2[C@@H]3CC=C4C[C@H](N)CC[C@]4(C)[C@H]3CC[C@]12C [HOLAMINE] | 0.2 (≈ 0.634 µM) | 0.91 (≈ 2.88 µM) | 0.85 (≈ 2.69 µM) | 0.83 (≈ 2.63 µM) | 0.39 (≈ 1.24 µM)

— ChEMBL document CHEMBL1151302, “Cytotoxic and leishmanicidal aminoglycosteroids and aminosteroids from Holarrhena curtisii” (J Nat Prod, 1998)
